From ChEMBL document CHEMBL1129494, “Structure-based design of lipophilic quinazoline inhibitors of thymidylate synthase” (J Med Chem, 1996)
pIC50: −log10 of the molar value.

Legend:
[1] = molecular target: Thymidylate synthase (Escherichia coli) (UniProt C3SWJ7)
[2] = molecular target: Thymidylate synthase (Escherichia coli) (UniProt C3SWJ7); remark: listed apart in the source
[3] = molecular target: Thymidylate synthase (Homo sapiens) (UniProt P04818)
L1210 [4] = test: Inhibition of murine L1210 cell line tissue culture growth; assay type: functional, cell-based; conditions: Mus musculus
Method in brief: (§1)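 Murine L1210 leukemia cells seeded at 1000 cells/well in RPMI-1640 containing 5% fetal calf serum and 0.5% DMSO, exposed to nine 2-fold serial dilutions for 3 days. Growth was read by MTT (4 h), with formazan dissolved in DMSO and measured spectrophotometrically. IC50 comes from semilog concentration plots of the mean of four assessments per dilution versus control growth.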

[5] = molecular target: Thymidylate synthase (Homo sapiens) (UniProt P04818); remark: listed apart in the source
GC3/MTK- [6] = test: (§2) Inhibitory activity of compound against growth of thymidine kinase-deficient human adenocarcinoma cell line (GC3/M TK-) in tissue culture; assay type: functional; design: concentration or dose not given beside the values
Method in brief: (§3)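 MTT colorimetric growth assay in the thymidine kinase-deficient human adenocarcinoma line. Seeded at 10 000 cells/well in RPMI-1640 with 10% fetal calf serum and 0.5% DMSO. Nine 2-fold serial dilutions of compound, 5 day incubation, then 4 h MTT. Formazan dissolved in DMSO and read spectrophotometrically. IC50 taken from semilog plots of the mean of four growth assessments per dilution, relative to control cultures.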

CCRF-CEM [7] = test: Activity for growth inhibition in tissue culture of human leukemias (CCRF-CEM). value in parenthesis indicates % inhibition; assay type: functional, cell-based
GC3/MTK- [8] = test: Inhibition of GC3/M TK- (human adenocarcinoma) cell growth in vitro.; assay type: functional, cell-based
Method in brief: (§4)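 Thymidine kinase-deficient human adenocarcinoma GC3/M TK- cells seeded at 10 000 cells/well in RPMI-1640 with 10% fetal calf serum and 0.5% DMSO. Compound given as nine 2-fold serial dilutions over a 5 day incubation, then 4 h MTT and spectrophotometric formazan read after DMSO dissolution. IC50 from semilog plots of the mean of four growth assessments relative to control cultures.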

GC3/MTK- [9] = test: Activity for growth inhibition in tissue culture of thymidine kinase-deficient human adenocarcinoma cell line (GC3/M TK-)value in parenthesis indicates % inhibition; assay type: functional, cell-based
L1210 [10] = test: (§5) Inhibition of L1210 (murine leukemia) cell growth in vitro.; assay type: functional, Mus musculus; design: concentration or dose not given beside the values
Method in brief: as §1

CCRF-CEM [11] = test: (§6) Inhibition of CCRF-CEM (human leukemia) cell growth in vitro.; assay type: functional, cell-based
Method in brief: (§7)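 MTT colorimetric growth assay (modified Mosmann) in CCRF-CEM human leukemia cells seeded at 10 000 cells/well in RPMI-1640 with 5% fetal calf serum and 0.5% DMSO. Nine 2-fold serial dilutions of compound, 5 day incubation, then 4 h MTT and formazan dissolved in DMSO for spectrophotometric reading. IC50 taken from semilog plots of the mean of four growth assessments per dilution relative to control cultures.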

CCRF-CEM [12] = test: Inhibitory activity of compound against growth of human leukemias (CCRF-CEM) cell lne in tissue culture; assay type: functional
Method in brief: as §7

GC3/MTK- [13] = test: as §2; assay type: functional
Method in brief: as §3

CCRF-CEM [14] = test: as §6; assay type: functional; design: concentration or dose not given beside the values
Method in brief: as §7

CCRF-CEM [15] = test: Activity for growth inhibition in tissue culture of human leukemias (CCRF-CEM); assay type: functional, cell-based
Method in brief: as §7

CCRF-CEM [16] = test: Inhibitory activity of compound against growth of human leukemias (CCRF-CEM) cell line in tissue culture; assay type: functional
Method in brief: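 CCRF-CEM human leukemia cells seeded at 10 000 cells/well in RPMI-1640 with 5% fetal calf serum and 0.5% DMSO. Exposed to nine 2-fold serial dilutions for 5 days, followed by 4 h with MTT. Formazan dissolved in DMSO and measured spectrophotometrically. IC50 read from semilog plots of the mean of four growth assessments per dilution versus control growth.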

L1210 [17] = test: as §5; assay type: functional, Mus musculus
Method in brief: as §1

CCRF-CEM [18] = test: Activity for growth inhibition in tissue culture of human leukemias( CCRF-CEM); assay type: functional, cell-based
Method in brief: as §7

GC3/MTK- [19] = test: Inhibition of GC3/M TK- (human adenocarcinoma) cell growth in vitro; Insoluble.; assay type: functional, cell-based
Method in brief: as §4

L1210 [20] = test: Activity for growth inhibition in tissue culture of murine (L1210); Insoluble; assay type: functional, cell-based, Mus musculus
Method in brief: as §1

CCRF-CEM [21] = test: Activity for growth inhibition in tissue culture of human leukemias (CCRF-CEM); Insoluble.; assay type: functional, cell-based
Method in brief: as §7

CCRF-CEM [22] = test: Inhibitory activity of compound against growth of human leukemias (CCRF-CEM) in tissue culture; assay type: functional
Method in brief: as §7

CCRF-CEM [23] = test: Activity for growth inhibition in tissue culture of human leukemias (CCRF-CEM). value in parenthesis indicates % inhibition.; assay type: functional, cell-based

Thymidylate synthase (Homo sapiens), sequence (P04818 2-313 limits assumed): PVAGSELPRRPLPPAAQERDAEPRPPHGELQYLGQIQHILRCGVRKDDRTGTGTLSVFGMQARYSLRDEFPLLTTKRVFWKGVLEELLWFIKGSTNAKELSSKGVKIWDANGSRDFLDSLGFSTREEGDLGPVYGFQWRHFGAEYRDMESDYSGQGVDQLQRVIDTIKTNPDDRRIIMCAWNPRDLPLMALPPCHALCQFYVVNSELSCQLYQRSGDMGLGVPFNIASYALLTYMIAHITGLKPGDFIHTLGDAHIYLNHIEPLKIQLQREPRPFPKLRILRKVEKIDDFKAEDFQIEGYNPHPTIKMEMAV
Thymidylate synthase (Escherichia coli), sequence (C3SWJ7 1-264): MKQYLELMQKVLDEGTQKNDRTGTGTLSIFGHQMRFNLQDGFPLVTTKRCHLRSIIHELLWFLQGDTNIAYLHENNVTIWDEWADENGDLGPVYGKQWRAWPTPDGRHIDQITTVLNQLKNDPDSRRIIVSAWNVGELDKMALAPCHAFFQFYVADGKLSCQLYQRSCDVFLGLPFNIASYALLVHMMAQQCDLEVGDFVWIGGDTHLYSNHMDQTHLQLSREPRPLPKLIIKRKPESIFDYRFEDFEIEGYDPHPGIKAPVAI

SMILES	Kii [1] [µM]	Kis [2] [µM]	Kii [3] [µM]	pIC50 (L1210 [4])	Kis [5] [µM]	pIC50 (CCRF-CEM [7])	pIC50 (CCRF-CEM [11])	pIC50 (GC3/MTK- [8])	Inhibition (L1210 [10]) [%]	Inhibition (GC3/MTK- [13]) [%]	Inhibition (CCRF-CEM [14]) [%]	also measured
C#CCN(Cc1ccc2nc(C)nc(O)c2c1)c1ccc(S(=O)(=O)NCC(=O)O)c(C(F)(F)F)c1	0.015	0.0059	0.019	< 4.12	0.0096	< 4.11	–	< 4.11	–	–	–	Inhibition (GC3/MTK- [6]): 28%
C#CCN(Cc1ccc2nc(C)nc(O)c2c1)c1cccc(CC)c1	24	5	3.8	< 5.30	2.7	< 5.30	–	–	25	20	26	pIC50 (GC3/MTK- [9]): < 5.30
C#CCN(Cc1ccc2nc(C)nc(O)c2c1)c1cccc(C(C)O)c1 (configuration not stated)	8.3	2.4	3.6	< 4.31	1.7	< 4.31	–	4.31	35	–	33	–
C#CCN(Cc1ccc2nc(C)nc(O)c2c1)c1ccccc1	–	–	–	< 5.19	–	–	< 4.97	< 4.97	35	24	–	Inhibition (CCRF-CEM [12]): 29%
C#CCN(Cc1ccc2nc(C)nc(O)c2c1)c1cccc(I)c1	1.4	0.33	0.44	< 5.28	0.16	< 5.28	–	< 5.28	–	–	10	Inhibition (GC3/MTK- [6]): 35%
C#CCN(Cc1ccc2nc(C)nc(O)c2c1)c1ccc(C#N)cc1	0.33	0.15	0.17	< 5.30	0.076	–	–	< 5.30	35	–	10	pIC50 (CCRF-CEM [15]): < 5.30
C#CCN(Cc1ccc2nc(C)nc(O)c2c1)c1ccc(S(N)(=O)=O)c(C(F)(F)F)c1	0.061	0.024	0.07	–	0.036	–	–	–	–	–	–	IC50 (GC3/MTK- [19]): Insoluble; IC50 (L1210 [20]): Insoluble; IC50 (CCRF-CEM [21]): Insoluble
C#CCN(Cc1ccc2nc(C)nc(O)c2c1)c1ccc(S(=O)(=O)N2CCN(C)CC2)cc1	0.28	0.13	0.19	< 5.00	0.083	–	< 5.00	< 5.00	27	–	–	Inhibition (CCRF-CEM [22]): 24%; Inhibition (GC3/MTK- [6]): 17%
C#CCN(Cc1ccc2nc(C)nc(O)c2c1)c1ccc(C#N)c(Cl)c1	0.1	0.035	0.079	5.35	0.037	–	< 5.17	5.17	–	25	–	Inhibition (CCRF-CEM [16]): 10%

Now from value to compound, other results behind:

Kii [1] [µM]	Kis [2] [µM]	Kii [3] [µM]	pIC50 (L1210 [4])	Kis [5] [µM]	pIC50 (CCRF-CEM [7])	pIC50 (CCRF-CEM [11])	SMILES	pIC50 (GC3/MTK- [8])	Inhibition (L1210 [10]) [%]	Inhibition (GC3/MTK- [13]) [%]	Inhibition (CCRF-CEM [14]) [%]	also measured
16	3.4	3.4	< 5.30	1.4	–	< 5.30	C#CCN(Cc1ccc2nc(C)nc(O)c2c1)c1cccc(C)c1	–	30	34	–	pIC50 (GC3/MTK- [9]): < 5.30; Inhibition (CCRF-CEM [12]): 20%
–	0.0048	0.0071	7.35	0.0085	–	–	C#CCN(Cc1ccc2nc(C)nc(O)c2c1)c1ccc(C(=O)NC(CCC(=O)O)C(=O)O)cc1 (configuration not stated)	7.32	–	–	–	pIC50 (CCRF-CEM [15]): 7.54
–	–	–	< 5.66	–	–	< 5.37	C#CCN(Cc1ccc2nc(C)nc(O)c2c1)c1cccc(C(F)(F)F)c1	< 5.37	–	25	–	Inhibition (CCRF-CEM [16]): 41%; Inhibition (L1210 [17]): 35%
3.7	0.85	0.77	< 5.40	0.36	–	–	C#CCN(Cc1ccc2nc(C)nc(O)c2c1)c1ccc(Cl)cc1	–	25	–	20	pIC50 (CCRF-CEM [18]): < 5.40
2.7	0.86	0.68	< 5.62	0.41	< 5.62	–	C#CCN(Cc1ccc2nc(C)nc(O)c2c1)c1cccc(C#C)c1	–	5	–	15	–
5.1	1.7	1.2	4.32	0.62	–	–	C#CCN(Cc1ccc2nc(C)nc(O)c2c1)c1cccc(CO)c1	< 4.27	–	–	30	pIC50 (CCRF-CEM [23]): < 4.27; Inhibition (GC3/MTK- [6]): 22%
0.064	0.042	0.028	< 5.56	0.021	< 5.56	–	C#CCN(Cc1ccc2nc(C)nc(O)c2c1)c1ccc(S(=O)(=O)C(F)(F)F)cc1	–	45	–	–	pIC50 (GC3/MTK- [9]): < 5.56
